Results published in ChEMBL document CHEMBL4364258, “Discovery of novel benzofuran-based compounds with neuroprotective and immunomodulatory properties for Alzheimer's disease treatment” (Eur J Med Chem, 2019).
Active and inactive are the calls of the source. The calls are words filed in the database; no cut-off is given here.

What was measured:
Cholinesterase [1] = biological target: T1, Cholinesterase (Homo sapiens, UniProt P06276); test: Inhibition of human recombinant BuChE at 25 uM using butyrylthiocholine iodide as substrate preincubated for 20 mins followed by substrate addition by Ellman's spectrophotometric method relative to control
T1 sequence (P06276 whole entry): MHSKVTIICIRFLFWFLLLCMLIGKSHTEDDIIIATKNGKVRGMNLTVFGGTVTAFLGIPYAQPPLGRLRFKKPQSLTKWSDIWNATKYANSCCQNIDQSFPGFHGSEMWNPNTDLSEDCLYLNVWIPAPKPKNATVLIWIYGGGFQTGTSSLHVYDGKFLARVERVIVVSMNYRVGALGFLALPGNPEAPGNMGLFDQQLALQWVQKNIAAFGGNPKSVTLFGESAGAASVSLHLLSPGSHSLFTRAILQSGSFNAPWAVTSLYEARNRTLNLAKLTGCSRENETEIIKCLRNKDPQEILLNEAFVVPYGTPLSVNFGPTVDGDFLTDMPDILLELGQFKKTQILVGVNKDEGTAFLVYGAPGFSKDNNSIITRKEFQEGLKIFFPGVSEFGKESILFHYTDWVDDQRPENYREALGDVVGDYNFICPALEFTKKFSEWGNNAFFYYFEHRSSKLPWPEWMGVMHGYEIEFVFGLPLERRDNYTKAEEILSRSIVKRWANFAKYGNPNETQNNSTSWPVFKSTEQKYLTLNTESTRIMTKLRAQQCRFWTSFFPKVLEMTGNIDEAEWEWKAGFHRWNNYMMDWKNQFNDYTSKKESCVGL

Cannabinoid receptor 1 [2] = biological target: T2, Cannabinoid receptor 1 (Homo sapiens, UniProt P21554); test: Displacement of 3[H]-CP55940 from human recombinant CB1 receptor expressed in HEK293 cell membranes measured after 90 mins
T2 sequence (P21554 whole entry): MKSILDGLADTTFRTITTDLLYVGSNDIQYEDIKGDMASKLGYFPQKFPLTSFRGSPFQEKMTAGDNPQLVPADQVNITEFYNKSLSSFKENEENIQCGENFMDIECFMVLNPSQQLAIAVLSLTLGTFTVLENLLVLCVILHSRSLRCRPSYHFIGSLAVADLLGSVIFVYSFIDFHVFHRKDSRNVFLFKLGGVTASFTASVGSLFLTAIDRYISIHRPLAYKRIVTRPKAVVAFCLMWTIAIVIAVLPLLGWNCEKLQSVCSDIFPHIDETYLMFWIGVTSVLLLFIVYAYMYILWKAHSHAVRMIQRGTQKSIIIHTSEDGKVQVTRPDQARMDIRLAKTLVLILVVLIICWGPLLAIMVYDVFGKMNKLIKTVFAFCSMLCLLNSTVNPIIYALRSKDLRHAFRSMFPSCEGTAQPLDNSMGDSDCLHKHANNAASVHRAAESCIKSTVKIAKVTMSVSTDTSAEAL

Cannabinoid receptor 1 [3] = biological target: T2, Cannabinoid receptor 1; test: Displacement of 3[H]-CP55940 from human recombinant CB1 receptor expressed in HEK293 cell membranes measured after 90 mins by Cheng-Prusoff equation analysis
Cannabinoid receptor 2 [4] = biological target: T3, Cannabinoid receptor 2 (Homo sapiens, UniProt P34972); test: Displacement of 3[H]-CP55940 from human recombinant CB2 receptor expressed in HEK293 cell membranes measured after 90 mins
T3 sequence (P34972 whole entry): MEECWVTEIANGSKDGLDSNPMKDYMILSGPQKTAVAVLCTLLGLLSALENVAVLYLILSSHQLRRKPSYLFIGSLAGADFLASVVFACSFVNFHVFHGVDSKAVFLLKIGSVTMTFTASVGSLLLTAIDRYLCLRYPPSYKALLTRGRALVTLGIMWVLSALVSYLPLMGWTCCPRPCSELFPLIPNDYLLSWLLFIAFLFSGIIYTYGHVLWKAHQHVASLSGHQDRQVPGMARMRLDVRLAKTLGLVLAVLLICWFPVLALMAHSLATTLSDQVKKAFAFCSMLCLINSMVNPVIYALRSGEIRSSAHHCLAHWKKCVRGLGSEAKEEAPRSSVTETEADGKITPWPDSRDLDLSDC

Cannabinoid receptor 2 [5] = biological target: T3, Cannabinoid receptor 2; test: Displacement of 3[H]-CP55940 from human recombinant CB2 receptor expressed in HEK293 cell membranes measured after 90 mins by Cheng-Prusoff equation analysis
Homo sapiens = organism: Homo sapiens; test: Selectivity index, ratio of Ki for displacement of 3[H]-CP55940 from human recombinant CB1 receptor expressed in HEK293 cell membranes to Ki for displacement of 3[H]-CP55940 from human recombinant CB2 receptor expressed in HEK293 cell membranes
Cholinesterase [6] = biological target: T1, Cholinesterase; test: Inhibition of human recombinant BuChE using butyrylthiocholine iodide as substrate preincubated for 20 mins followed by substrate addition by Ellman's spectrophotometric method
Cholinesterase [7] = biological target: T1, Cholinesterase; test: Potency index, ratio of galanthamine IC50 to compound IC50 for inhibition of human recombinant BuChE
Cannabinoid receptor 2 [8] = biological target: T3, Cannabinoid receptor 2; test: Inverse agonist activity at recombinant human CB2R expressed in CHOK1 cells assessed as increase in NKH477-stimulated intracellular cAMP levels after 30 mins by chemiluminescent based cAMP Hunter assay; assay type: functional, cell-based
Summary of the method: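 CHO-K1 cells stably expressing human CB2R, 30,000 cells/well, held overnight. Compound dose-response with NKH-477 (forskolin analogue, 25 µM) for 30 min at 37 °C. cAMP measured by enzyme-fragment-complementation chemiluminescence. Normalized with NKH-477 alone = 100%. Three independent experiments in triplicate, mean ± SEM.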

Cannabinoid receptor 2 [9] = biological target: T3, Cannabinoid receptor 2; test: Inverse agonist activity at recombinant human CB2R expressed in CHOK1 cells assessed as increase in NKH477-stimulated intracellular cAMP levels preincubated for 15 mins followed by CB2 agonist JWH-133 addition and measured after 30 mins by chemiluminescent based cAMP Hunter assay; assay type: functional, cell-based
SH-SY5Y [10] = test: Cytotoxicity against human SH-SY5Y cells assessed as effect on cell viability up to 5 uM after 24 hrs by MTT assay; assay type: cell-based
Summary of the method: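 SH-SY5Y cells grown in DMEM with 10% FBS, 2 mM L-glutamine and penicillin/streptomycin, seeded 2×10^4 cells/well, 24 h, then exposed 24 h to 1.25–40 µM. Viability read as MTT reduction: MTT 0.5 mg/mL in HBSS 2 h at 37 °C, formazan dissolved in isopropanol, absorbance 570 nm (reference 690 nm).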

N9 [11] = test: Immunomodulatory activity in LPS-induced mouse N9 cells assessed as reduction in iNOS expression at 5 uM after 24 hrs by Western blotting analysis relative to control; assay type: functional; conditions: N9, 24 h
Summary of the method: (§1)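 N9 microglia on poly-L-lysine in DMEM high glucose with 10% FBS, plated 2.5×10^5 cells/35 mm dish. Activated with LPS 100 ng/mL together with 0, 5 or 10 µM compound in serum-free DMEM for 24 h. Lysates run on 12.5% SDS-PAGE and immunoblotted for iNOS or TREM2, with GAPDH as loading control, ECL detection. Densitometry given as % of LPS alone, three experiments.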

N9 [12] = test: Immunomodulatory activity in LPS-induced mouse N9 cells assessed as reduction in TREM2 expression at 5 uM after 24 hrs by Western blotting analysis relative to control; assay type: functional, cell-based; summary of the method: as §1
Cannabinoid receptor 2 [13] = biological target: T3, Cannabinoid receptor 2; test: Potency index, ratio of SR144528 Ki to compound Ki for displacement of 3[H]-CP55940 from human recombinant CB2
SH-SY5Y [14] = test: Neuroprotection against amyloid beta (1 to 42) induced toxicity in human SH-SY5Y cells after 4 hrs by MTT assay; assay type: functional, cell-based
Summary of the method: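 SH-SY5Y cells seeded 3×10^4/well, 24 h, then treated 4 h with Aβ1-42 oligomers (10 µM) plus compound at 0.625–5.0 µM. Read by MTT formazan exocytosis assay: MTT 0.5 mg/mL in HBSS 1 h at 37 °C, intracellular formazan dissolved in 1% Tween 20, absorbance 570 nm (reference 690 nm). At least three independent experiments.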

N9 [15] = test: Downregulation of total GAPDH in LPS-induced mouse N9 cells at 5 uM after 24 hrs by Western blotting analysis; assay type: ADME, cell-based; conditions: n9, 24 h; summary of the method: as §1

| Structure (SMILES) | inhibition (Cholinesterase [1]) | IC50 (Cannabinoid receptor 1 [2]) | Ki (Cannabinoid receptor 1 [3]) | IC50 (Cannabinoid receptor 2 [4]) | Ki (Cannabinoid receptor 2 [5]) | Ratio Ki (Homo sapiens) | IC50 (Cholinesterase [6]) | Ratio IC50 (Cholinesterase [7]) | Activity (Cannabinoid receptor 2 [8]) | Activity (Cannabinoid receptor 2 [9]) | Activity (SH-SY5Y [10]) | inhibition at 5 µM (N9 [11]) | Activity (N9 [12]) | Ratio Ki (Cannabinoid receptor 2 [13]) | Activity (SH-SY5Y [14]) | Activity (N9 [15]) |
| --- | --- | --- | --- | --- | --- | --- | --- | --- | --- | --- | --- | --- | --- | --- | --- | --- |
| COc1ccc(-c2oc3ccccc3c2C(=O)c2ccc(NCc3ccccn3)cc2)cc1 | 15.3% | > 10000 nM | > 10000 nM | 5090 nM | 1340 nM | > 7.5 | – | – | – | – | – | – | – | – | – | – |
| COc1ccc(-c2oc3ccccc3c2C(=O)c2ccc(N(Cc3ccccc3)Cc3ccccc3)cc2)cc1 | 30.9% | > 10000 nM | > 10000 nM | 3640 nM | 920 nM | > 11 | – | – | – | – | – | – | – | – | – | – |
| COc1ccc(-c2oc3ccccc3c2C(=O)c2ccc(OCCCCN(C)Cc3ccccc3)cc2)cc1 | 35.2% | 3520 nM | 860 nM | > 10000 nM | > 10000 nM | – | 219000 nM | – | – | – | – | – | – | – | – | – |
| COc1ccc(-c2oc3ccccc3c2C(=O)c2ccc(OCCCN(C)Cc3ccccc3)cc2)cc1 | 35% | 2060 nM | 500 nM | 440 nM | 120 nM | 4.2 | 135000 nM | – | – | – | – | – | – | – | – | – |
| COc1ccc(-c2oc3ccccc3c2C(=O)c2ccc(OCCCCCN(C)Cc3ccccc3)cc2)cc1 | > 90% | 7200 nM | 1760 nM | > 10000 nM | > 10000 nM | – | 1090 nM | 19 | – | – | – | – | – | – | – | – |
| COc1ccc(-c2oc3ccccc3c2C(=O)c2ccc(OCCN(C)Cc3ccccc3)cc2)cc1 | 65% | 1520 nM | 430 nM | 2630 nM | 690 nM | 0.6 | 14000 nM | – | – | – | – | – | – | – | – | – |
| COc1ccc(-c2oc3ccccc3c2C(=O)c2ccc(N(Cc3cc(F)cc(F)c3)Cc3cc(F)cc(F)c3)cc2)cc1 | 67% | > 10000 nM | > 10000 nM | > 10000 nM | > 10000 nM | – | 11700 nM | – | – | – | – | – | – | – | – | – |
| COc1ccc(-c2oc3ccccc3c2C(=O)c2ccc(NCc3ccc(C#N)cc3)cc2)cc1 | < 10% | 9120 nM | 2600 nM | 90 nM | 20 nM | 130 | – | – | – | – | – | – | – | – | – | – |
| COc1ccc(-c2oc3ccccc3c2C(=O)c2ccc(N(C)Cc3ccc(F)cc3)cc2)cc1 | < 10% | 80 nM | 20 nM | 10 nM | 2.7 nM | 7.4 | – | – | Active | Dose-dependent effect | Non-Toxic | 60% | inactive | 600 | – | – |
| CCCCCCCNc1ccc(C(=O)c2c(-c3ccc(OC)cc3)oc3ccccc23)cc1 | 30.2% | 5840 nM | 1660 nM | 1540 nM | 410 nM | 4 | – | – | – | – | – | – | – | – | – | – |
| COc1ccc(-c2oc3ccccc3c2C(=O)c2ccc(N(Cc3ccc(F)cc3)Cc3ccc(F)cc3)cc2)cc1 | 75% | > 10000 nM | > 10000 nM | 1650 nM | 430 nM | > 23 | 6030 nM | – | – | – | – | – | – | – | – | – |
| COc1ccc(-c2oc3ccccc3c2C(=O)c2ccc(NCc3ccccc3)cc2)cc1 | < 10% | > 10000 nM | > 10000 nM | 660 nM | 170 nM | > 59 | – | – | – | – | – | – | – | – | – | – |
| COc1ccc(CNc2ccc(C(=O)c3c(-c4ccc(OC)cc4)oc4ccccc34)cc2)cc1 | < 10% | > 10000 nM | > 10000 nM | 3860 nM | 1020 nM | > 10 | – | – | – | – | – | – | – | – | – | – |
| COc1ccc(-c2oc3ccccc3c2C(=O)c2ccc(NCc3ccc(F)cc3)cc2)cc1 | 60.8% | 3210 nM | 780 nM | 70 nM | 20 nM | 39 | – | – | – | – | Non-Toxic | 83% | inactive | – | Dose-dependent effect | – |
| COc1ccc(-c2oc3ccccc3c2C(=O)c2ccc(-n3cc(COc4cccc(F)c4)nn3)cc2)cc1 | < 10% | > 10000 nM | > 10000 nM | > 10000 nM | > 10000 nM | – | – | – | – | – | – | – | – | – | – | – |
| CCCCCNc1ccc(C(=O)c2c(-c3ccc(OC)cc3)oc3ccccc23)cc1 | 72.2% | 300 nM | 80 nM | 260 nM | 70 nM | 1.1 | 3900 nM | – | – | – | – | – | – | – | – | – |
| CN(CCCCCCCOc1ccc(-c2oc3ccccc3c2C(=O)c2ccccc2)cc1)Cc1ccccc1 | – | – | – | – | – | – | – | – | – | – | – | – | – | – | – | Toxic |
| COc1ccc(-c2oc3ccccc3c2C(=O)c2ccc(NCC3CC3)cc2)cc1 | 22.4% | 1670 nM | 470 nM | 410 nM | 110 nM | 4.3 | – | – | – | – | – | – | – | – | – | – |
| COc1ccc(-c2oc3ccccc3c2C(=O)c2ccc(NCc3cc(F)cc(F)c3)cc2)cc1 | < 10% | > 10000 nM | > 10000 nM | 1150 nM | 300 nM | > 33 | – | – | – | – | – | – | – | – | – | – |
